Reference: ChEMBL document CHEMBL2021906, “A synthetic chalcone as a potent inducer of glutathione biosynthesis” (J Med Chem, 2012)
Activity calls are given as the source filed them. The rule behind the calls is not given here.

Columns and labels:
MCF7 [1] = assay: Increase in intracellular GSH level in human MCF7 cells expressing antioxidant response element at 10 uM after 24 hrs by HPLC analysis relative to control; format: functional
Method in brief: (§1)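 In 24-well plates, AREc32 cells were treated with 10 μM for 6 or 24 h. Cells were PBS-washed, sonicated, and acidified with meta-phosphoric acid (1% v/v final), then centrifuged. GSH in the supernatant was quantified by reverse-phase HPLC with electrochemical detection (pH 3 sodium phosphate/0.9% methanol mobile phase). Results are expressed as % of untreated control, n = 3.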

MCF7 [2] = assay: Increase in intracellular GSH level in human MCF7 cells expressing antioxidant response element at 10 uM after 6 hrs by HPLC analysis relative to control; format: functional; method in brief: as §1
MCF7 [3] = assay: Increase in intracellular GSH level in human MCF7 cells expressing antioxidant response element at 10 uM after 24 hrs by HPLC analysis; format: functional, cell-based; method in brief: as §1
MCF7 [4] = assay: Increase in intracellular GSH level in human MCF7 cells expressing antioxidant response element at 10 uM after 24 hrs by HPLC analysis in presence of GCL inhibitor buthionine sulfoximine; format: functional, cell-based
[5] = target: T1, Nuclear factor erythroid 2-related factor 2 (Homo sapiens) (UniProt Q16236); assay: Induction of Nrf2 transcriptional activity in human MCF7 cells antioxidant response element at 5 uM after 18 hrs by luciferase reporter gene assay in presence of catalytic antioxidant MnTDE-1,3-IP5+; format: cell-based
T1 sequence (whole entry): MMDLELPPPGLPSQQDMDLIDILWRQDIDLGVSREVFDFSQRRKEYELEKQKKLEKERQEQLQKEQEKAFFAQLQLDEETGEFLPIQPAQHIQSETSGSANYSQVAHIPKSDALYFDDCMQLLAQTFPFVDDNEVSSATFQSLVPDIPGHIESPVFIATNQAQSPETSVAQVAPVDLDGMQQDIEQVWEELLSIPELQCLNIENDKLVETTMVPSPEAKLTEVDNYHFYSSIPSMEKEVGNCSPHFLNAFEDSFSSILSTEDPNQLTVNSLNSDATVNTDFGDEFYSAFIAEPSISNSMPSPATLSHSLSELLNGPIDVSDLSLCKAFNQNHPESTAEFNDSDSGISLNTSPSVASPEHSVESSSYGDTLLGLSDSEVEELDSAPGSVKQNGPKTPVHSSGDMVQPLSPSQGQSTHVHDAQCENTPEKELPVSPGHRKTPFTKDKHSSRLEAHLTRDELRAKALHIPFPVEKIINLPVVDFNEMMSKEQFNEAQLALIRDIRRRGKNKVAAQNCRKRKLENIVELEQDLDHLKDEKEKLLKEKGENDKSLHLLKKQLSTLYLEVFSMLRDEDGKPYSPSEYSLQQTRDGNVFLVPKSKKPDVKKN

MCF7 [6] = assay: Increase in intracellular GSH level in human MCF7 cells expressing antioxidant response element at 10 uM after 24 hrs in presence of JNK inhibitor SP600125; format: functional, cell-based
Method in brief: (§2)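 AREc32 cells received 10 μM for 24 h along with 20 μM buthionine sulfoximine, SP600125, SB203580 or MnTDE-1,3-IP5+. Intracellular GSH was measured by HPLC with electrochemical detection after sonication and meta-phosphoric acid extraction. n = 3, with group differences tested at P < 0.05.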

MCF7 [7] = assay: Increase in intracellular GSH level in human MCF7 cells expressing antioxidant response element at 10 uM after 24 hrs in presence of p38 MAPK inhibitor SB203580; format: functional, cell-based; method in brief: as §2
[8] = target: T1, Nuclear factor erythroid 2-related factor 2 (Homo sapiens); assay: Induction of Nrf2 transcriptional activity in human MCF7 cells antioxidant response element at 5 uM after 18 hrs by luciferase reporter gene assay in presence of JNK inhibitor SP600125; format: cell-based
[9] = target: T1, Nuclear factor erythroid 2-related factor 2 (Homo sapiens); assay: Induction of Nrf2 transcriptional activity in human MCF7 cells antioxidant response element at 5 uM after 18 hrs by luciferase reporter gene assay relative to 2,5-DHC; format: cell-based
Method in brief: (§3)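 AREc32 cells (stable ARE-driven firefly luciferase) grown in 12-well plates to ~60% confluence were exposed to 5 μM for 18 h, alongside sulforaphane or tBHQ at 5 μM. Cells were lysed and centrifuged, and luciferase activity was read on a luminometer using an enhanced luciferase kit. n = 4.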

MCF7 [10] = assay: Increase in intracellular GSH level in human MCF7 cells expressing antioxidant response element at 10 uM after 24 hrs in presence of catalytic antioxidant MnTDE-1,3IP5+; format: functional, cell-based; method in brief: as §2
MCF7 [11] = assay: Increase in GCLM level in human MCF7 cells expressing antioxidant response element at 20 uM after 6 hrs by SDS-PAGE immunoblotting technique; format: functional, cell-based
Method in brief: (§4)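 AREc32 cells in six-well plates were treated with 20 μM for 6 h, then PBS-washed, sonicated in PBS, and the cleared supernatant concentrated by evaporation. GCL holoenzyme was immunoblotted after native PAGE; GCLC and GCLM after SDS PAGE. α-GAPDH served as internal standard. The experiment was repeated once.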

MCF7 [12] = assay: Increase in GCLC level in human MCF7 cells expressing antioxidant response element at 20 uM after 6 hrs by SDS-PAGE immunoblotting technique; format: functional, cell-based; method in brief: as §4
[13] = target: T1, Nuclear factor erythroid 2-related factor 2 (Homo sapiens); assay: Induction of Nrf2 transcriptional activity in human MCF7 cells antioxidant response element at 5 uM after 18 hrs by luciferase reporter gene assay relative to sulforaphane; format: cell-based; method in brief: as §3
[14] = target: T1, Nuclear factor erythroid 2-related factor 2 (Homo sapiens); assay: Induction of Nrf2 transcriptional activity in human MCF7 cells antioxidant response element at 5 uM after 18 hrs by luciferase reporter gene assay relative to tert-butylhydroquinone; format: cell-based; method in brief: as §3
MCF7 [15] = assay: Increase in GCL holoenzyme formation in human MCF7 cells expressing antioxidant response element at 20 uM after 6 hrs by native-PAGE immunoblotting technique; format: functional, cell-based; method in brief: as §4
[16] = target: T1, Nuclear factor erythroid 2-related factor 2 (Homo sapiens); assay: Induction of Nrf2 transcriptional activity in human MCF7 cells antioxidant response element at 5 uM after 18 hrs by luciferase reporter gene assay in presence of p38 MAPK inhibitor SB203580; format: cell-based
MCF7 [17] = assay: Cytotoxicity against human MCF7 cells expressing antioxidant response element assessed as LDH release after 48 hrs; format: cell-based; details: MCF7, 48 h
Method in brief: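 MCF-7/AREc32 cells (ARE-luciferase reporter line; DMEM low glucose, 10% FBS, pen/strep, Geneticin, 37 °C, 5% CO2) exposed to 0–60 μM for 48 h. LDH activity measured in medium and cell lysate via NADH consumption at 340 nm after pyruvate addition. Percent LDH release = supernatant/(supernatant + lysate) × 100. n = 3.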

MCF7 [18] = assay: Increase in GCL holoenzyme formation in human MCF7 cells expressing antioxidant response element at 20 uM after 24 hrs by native-PAGE immunoblotting technique; format: functional, cell-based

SMILES	Activity (MCF7 [1]) [%]	Activity (MCF7 [2]) [%]	also measured
COc1cc(O)c(C(=O)/C=C/c2c(Cl)cccc2Cl)c(OC)c1	250	119	
COc1ccc(C(=O)/C=C/c2ccccc2Cl)c(OC)c1	232	109	
COc1cccc(OC)c1C(=O)/C=C/c1cccc(Cl)c1	165	88	
COc1cc(OC)c(C(=O)/C=C/c2c(F)cccc2F)c(OC)c1	223	118	
COc1cccc(OC)c1C(=O)/C=C/c1ccccc1Cl	211	105	
COc1cc(OC)c(/C=C/C(=O)c2ccc(Cl)c(Cl)c2)c(OC)c1	88	98	
COc1cc(OC)c(C(=O)/C=C/c2c(Cl)cc(Cl)cc2Cl)c(OC)c1	246	119	
COc1cccc(OC)c1C(=O)/C=C/c1ccccc1	158	87	
COc1cccc(OC)c1C(=O)/C=C/c1c(Cl)cccc1Cl	256	122	
COc1ccc(C(=O)/C=C/c2c(Cl)cccc2Cl)c(O)c1	193	107	
COc1cc(O)c(C(=O)/C=C/c2ccccc2)c(OC)c1 [FLAVOKAWAIN B]	191	101	
COc1cccc(OC)c1C(=O)/C=C/c1ccccc1F	195	103	
COc1cc(OC)c(C(=O)/C=C/c2ccccc2)c(OC)c1	209	91	
COc1cccc(OC)c1C(=O)/C=C/c1ccc(F)cc1F	182	104	
COc1cccc(OC)c1C(=O)/C=C/c1ccccc1[N+](=O)[O-]	204	106	
O=C(/C=C/c1c(Cl)cccc1Cl)c1ccccc1O	180	108	

SMILES	Activity (MCF7 [1]) [%]	Activity (MCF7 [2]) [%]	also measured
C[S+]([O-])CCCCN=C=S (racemic)			Activity (MCF7 [3]): Active; Activity (MCF7 [4]): inactive
COc1ccc(C(=O)/C=C/c2cccc(F)c2)c(OC)c1	173	78	
COc1cccc(OC)c1/C=C/C(=O)c1ccccc1	189	111	
COc1cc(O)c(C(=O)/C=C/c2ccccc2Cl)c(OC)c1	299	107	Activity [5]: inactive; Activity (MCF7 [6]): Active; Activity (MCF7 [3]): Active; Activity (MCF7 [7]): Active; Activity [8]: inactive; Ratio [9]: 4; Activity (MCF7 [10]): Active; Activity (MCF7 [11]): inactive; Activity (MCF7 [12]): inactive; Ratio [13]: 4; Ratio [14]: 10; Activity (MCF7 [15]): Active; Activity [16]: Active; IC50 (MCF7 [17]): 25 µM; Activity (MCF7 [4]): inactive
COc1cccc(OC)c1C(=O)/C=C/c1cccc(F)c1	171	82	
CC(C)(C)c1cc(O)ccc1O			Activity (MCF7 [3]): Active; Activity (MCF7 [4]): inactive
COc1cc(O)c(C(=O)/C=C/c2c(F)cccc2F)c(OC)c1	226	135	
COc1ccc(C(=O)/C=C/c2cccc(OC)c2OC)c(O)c1	174	100	
COc1ccc(C(=O)/C=C/c2ccc(OC)cc2OC)c(O)c1	160	114	
COc1cccc(O)c1C(=O)/C=C/c1c(Cl)cccc1Cl	183	88	
O=C(/C=C/c1ccccc1)c1ccccc1 [CHALCONE]	115	103	
O=C(/C=C/c1ccccc1)c1cc(O)ccc1O	177	82	Activity (MCF7 [11]): inactive; Activity (MCF7 [12]): inactive; Activity (MCF7 [18]): inactive; Activity (MCF7 [15]): Active; IC50 (MCF7 [17]): 33 µM; Activity (MCF7 [4]): inactive
COc1cccc(OC)c1/C=C/C(=O)c1c(Cl)cccc1Cl	120	93	
COc1ccc(C(=O)/C=C/c2cc(OC)ccc2OC)c(O)c1	153	100	
COc1ccc(C(=O)/C=C/c2c(OC)cccc2OC)c(O)c1	231	90	
COc1ccc(C(=O)/C=C/c2c(OC)cc(OC)cc2OC)c(O)c1	104	91	Activity (MCF7 [4]): inactive
